We go through two compounds from ChEMBL document CHEMBL1177836, “New quinoxaline 1, 4-di-N-oxides: anticancer and hypoxia-selective therapeutic agents” (Eur J Med Chem, 2010).

Assay [1] in a line: Cytotoxicity against mouse EAC cells in aerobic condition assessed as cell viability at 10 ug/ml after 2 hrs by trypan blue exclusion assay. It is filed as functional. The settings on record: Ehrlich, read-out: Activity. In outline:
(§1)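 EAC cells aspirated from ascitic fluid of pre-inoculated female Swiss albino mice, suspended at 2.5×10⁶ cells/ml. Compounds freshly diluted in DMSO, 0.1 ml added per tube. Parallel aerobic and anaerobic tube sets; anaerobic tubes gassed with N₂ throughout. Incubation 2 h, then centrifugation. Trypan blue exclusion with haemocytometer counts; % viability = unstained cells/total cells × 100. DMSO-only negative control.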

The nature of assay [2]: Cytotoxicity against mouse EAC cells in aerobic condition assessed as cell viability at 1 ug/ml after 2 hrs by trypan blue exclusion assay. The class given is functional. The following applies: Ehrlich, read-out: Activity. The method in brief:
as §1

A short description of assay [3]: Cytotoxicity against mouse EAC cells in hypoxic condition assessed as cell viability at 10 ug/ml after 2 hrs by trypan blue exclusion assay. The settings on record: Ehrlich, read-out: Activity. The class given is functional. The method in brief:
as §1

A short description of assay [4]: Cytotoxicity against mouse EAC cells in aerobic condition assessed as cell viability at 5 ug/ml after 2 hrs by trypan blue exclusion assay. The following applies: Ehrlich, read-out: Activity. It is filed as functional. The method in brief:
as §1

A short description of assay [5]: Cytotoxicity against mouse EAC cells in hypoxic condition assessed as cell viability at 1 ug/ml after 2 hrs by trypan blue exclusion assay. The class given is functional. The settings on record: Ehrlich, read-out: Activity. The method in brief: as §1
Assay [6] can be described thus: Cytotoxicity against mouse EAC cells in hypoxic condition assessed as cell viability at 25 ug/ml after 2 hrs by trypan blue exclusion assay. It is filed as functional. The settings on record: Ehrlich, read-out: Activity. In outline: as §1
The nature of assay [7]: Cytotoxicity against mouse EAC cells in aerobic condition assessed as cell viability at 50 ug/ml after 2 hrs by trypan blue exclusion assay. It is filed as functional. The following applies: Ehrlich, read-out: Activity. The method in brief: as §1
For another assay, the system named is HepG2. Put plainly: Growth inhibition of human HepG2 cells after 48 hrs by SRB assay. It is filed as functional, cell-based. The following applies: HepG2, 48 h. The method in brief:
(§2)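 Cells plated at 10⁴ per well and allowed 24 h to attach. Compounds dissolved in DMSO were added at 0.1, 2.5, 5 and 10 µg/ml and incubated 48 h at 37 °C under 5% CO₂. Cells were then fixed, washed and stained with sulforhodamine B, and colour intensity was read on an ELISA reader.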

The test system of the next assay is U-251. Put plainly: Growth inhibition of human U251 cells after 48 hrs by SRB assay. It is filed as functional, cell-based. The following applies: U-251, 48 h. The method in brief: as §2
Assay [8] can be described thus: Ratio of IC50 for mouse EAC cells in aerobic condition to IC50 for mouse EAC cells in hypoxic condition.
A short description of assay [9]: Cytotoxicity against mouse EAC cells in hypoxic condition assessed as cell viability at 50 ug/ml after 2 hrs by trypan blue exclusion assay. It is filed as functional. The settings on record: Ehrlich, read-out: Activity. In outline: as §1
Assay [10] in a line: Cytotoxicity against mouse EAC cells in hypoxic condition assessed as cell viability at 5 ug/ml after 2 hrs by trypan blue exclusion assay. The class given is functional. The settings on record: Ehrlich, read-out: Activity. In outline: as §1
Assay [11] in a line: Cytotoxicity against mouse EAC cells in aerobic condition by trypan blue exclusion assay. The following applies: Ehrlich. The class given is functional, cell-based. The method in brief:
as §1

Assay [12] can be described thus: Cytotoxicity against mouse EAC cells in hypoxic condition by trypan blue exclusion assay. The class given is functional, cell-based. The settings on record: Ehrlich. The method in brief: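 EAC suspension (2.5×10⁶ cells/ml, from ascitic fluid of pre-inoculated female Swiss albino mice) exposed 2 h to DMSO-dissolved compounds over 1–100 µg/ml, in air or under continuous N₂. Viability by trypan blue exclusion, haemocytometer counts. IC50 taken as the concentration causing 50% mortality in net cell numbers.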

Assay [13] is described as follows: Cytotoxicity against mouse EAC cells in aerobic condition assessed as cell viability at 100 ug/ml after 2 hrs by trypan blue exclusion assay. The following applies: Ehrlich, read-out: Activity. The class given is functional. In outline:
as §1

Assay [14] is described as follows: Cytotoxicity against mouse EAC cells in aerobic condition assessed as cell viability at 25 ug/ml after 2 hrs by trypan blue exclusion assay. The class given is functional. The settings on record: Ehrlich, read-out: Activity. The method in brief:
as §1

For another assay, the system named is Ehrlich. In words: Cytotoxicity against mouse EAC cells in hypoxic condition assessed as concentration required for 1% cell survival.
The nature of assay [15]: Cytotoxicity against mouse EAC cells in hypoxic condition assessed as cell viability at 100 ug/ml after 2 hrs by trypan blue exclusion assay. The settings on record: Ehrlich, read-out: Activity. The class given is functional. The method in brief:
as §1

Structures are written as SMILES. ≈ marks a conversion by molar mass, not a printed value.

On to `CNc1c(C#N)[n+]([O-])c2cc(Cl)ccc2[n+]1[O-]`, for which the viability at 10 µg/mL in assay [1] turned out to be 96.7%; in assay [3] it was 92.7%. In addition, the results for the viability at 1 µg/mL in assay [2] and in assay [5] were 100% and 99.5%, respectively. Moreover, the viability at 5 µg/mL in [4] and in assay [10] was 96% in each case. The viability at 25 µg/mL worked out at 90.6% in assay [6] and 94% in [14]. In addition, the viability at 50 µg/mL in assay [7] worked out at 82.7%; in assay [9] it was 81.4%. In addition, the IC50 is 4.75 mg/L (≈ 19 µM) in the assay with HepG2, more than 10 mg/L in the assay on U-251, more than 100 mg/L in assay [11] and more than 100 mg/L in [12]. Moreover, in assay [8], the HCR (IC50 air/IC50 hypoxia ratio) was more than 1. In addition, the values for the viability at 100 µg/mL in assay [13] and in assay [15] were 89% and 72%, respectively. The Potency in the assay on Ehrlich was more than 100 mg/L.
Turning to `CC(=O)N(C(C)=O)c1c(C#N)[n+]([O-])c2cc(Cl)ccc2[n+]1[O-]`, the viability at 10 µg/mL in assay [1] worked out at 83.9%; in [3], 12.6%. In addition, the viability at 1 µg/mL in assay [2] was determined as 99.6%; in assay [5], 75.4%. Also, the figures for the viability at 5 µg/mL in [4] and in assay [10] were 99% and 30.3%, respectively. The viability at 25 µg/mL amounted to 3% in [6] and 80.7% in [14]. The viability at 50 µg/mL is 78.9% in assay [7] and 1.3% in assay [9]. The concentration for half-maximal inhibition (IC50) in the assay on HepG2 was 5.69 mg/L (≈ 17.7 µM); in the assay with U-251, more than 10 mg/L; in [11], more than 100 mg/L; in [12], 2.5 mg/L (≈ 7.8 µM). In addition, in assay [8], the HCR (IC50 air/IC50 hypoxia ratio) is more than 40. Besides, the viability at 100 µg/mL was found to be 77.7% in assay [13] and 0% in assay [15]. For the same compound, the Potency in the assay with Ehrlich was 22 mg/L (≈ 68.6 µM).
